Assay results: ChEMBL document CHEMBL4715798, “Structure-Based Optimization of Multifunctional Agonists for Opioid and Neuropeptide FF Receptors with Potent Nontolerance Forming Analgesic Activities” (J Med Chem, 2016)
The source made the active and inactive calls. The rule behind the calls is not given here. Non-standard residues stand in square brackets, D forms with d. Residues, ends and D or L forms follow the SMILES beside them. NMeY = CN[C@@H](Cc1ccc(O)cc1)C(=O)O; NMeF = CN[C@@H](Cc1ccccc1)C(=O)O

How the values were obtained:
Mus musculus [1] = assay: Antinociceptive activity in mouse assessed as development of tolerance dosed repeated icv injections for 6 days by radiant heat tail-flick test; format: functional, organism-based; settings: time 6.0 day
Summary of the method: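 Tail-flick test in mice. Peptide was given icv once daily for 6 days at a fixed dose. Antinociceptive responses to the same dose on day 1 and day 6 were compared to judge tolerance. Values are mean ± SEM.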

[2] = target: T1, Neuropeptide FF receptor 2 (Homo sapiens, UniProt Q9Y5X5); assay: Agonist activity at NPFFR2 (unknown origin) expressed in HEK293-A cells assessed as reduction in forskolin-induced cAMP accumulation incubated for 30 mins by competition PKA binding assay; format: functional, cell-based
Summary of the method: (§1)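 cAMP functional read-out in transfected cells. Log EC50 ± standard error was obtained by nonlinear regression of data from at least three independent experiments run in duplicate.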

[3] = target: T2, Neuropeptide FF receptor 1 (Homo sapiens, UniProt Q9GZQ6); assay: Agonist activity at NPFFR1 (unknown origin) expressed in HEK293-A cells assessed as reduction in forskolin-induced cAMP accumulation incubated for 30 mins by competition PKA binding assay relative to Tyr-D-Ala-Gly-Phe-Gln-Pro-Gln-Arg-Phe-NH2; format: functional, cell-based; settings: filed as agonist; summary of the method: as §1
[4] = target: T3, Delta-type opioid receptor (Homo sapiens, UniProt P41143); assay: Agonist activity at delta opioid receptor (unknown origin) expressed in HEK293-A cells assessed as reduction in forskolin-induced cAMP accumulation incubated for 30 mins by competition PKA binding assay; format: functional, cell-based; summary of the method: as §1
[5] = target: T2, Neuropeptide FF receptor 1; assay: Agonist activity at NPFFR1 (unknown origin) expressed in HEK293-A cells assessed as reduction in forskolin-induced cAMP accumulation incubated for 30 mins by competition PKA binding assay; format: functional, cell-based; summary of the method: as §1
[6] = target: Kappa-type opioid receptor (Homo sapiens, UniProt P41145); assay: Agonist activity at kappa opioid receptor (unknown origin) expressed in HEK293-A cells assessed as reduction in forskolin-induced cAMP accumulation incubated for 30 mins by competition PKA binding assay; format: functional, cell-based; summary of the method: as §1
[7] = target: T1, Neuropeptide FF receptor 2; assay: Agonist activity at NPFFR2 (unknown origin) expressed in HEK293-A cells assessed as reduction in forskolin-induced cAMP accumulation incubated for 30 mins by competition PKA binding assay relative to Tyr-D-Ala-Gly-Phe-Gln-Pro-Gln-Arg-Phe-NH2; format: functional, cell-based; summary of the method: as §1
[8] = target: T3, Delta-type opioid receptor; assay: Agonist activity at delta opioid receptor (unknown origin) expressed in HEK293-A cells assessed as reduction in forskolin-induced cAMP accumulation incubated for 30 mins by competition PKA binding assay relative to Tyr-D-Ala-Gly-Phe-Gln-Pro-Gln-Arg-Phe-NH2; format: functional, cell-based; settings: filed as agonist; summary of the method: as §1
Mu-type opioid receptor [9] = target: T4, Mu-type opioid receptor (Homo sapiens, UniProt P35372); assay: Agonist activity at mu opioid receptor (unknown origin) expressed in HEK293-A cells assessed as reduction in forskolin-induced cAMP accumulation incubated for 30 mins by competition PKA binding assay relative to Tyr-D-Ala-Gly-Phe-Gln-Pro-Gln-Arg-Phe-NH2; format: functional, cell-based; settings: filed as agonist; summary of the method: as §1
Mus musculus [10] = assay: Antinociceptive activity in mouse dosed repeated icv injections for 6 days by radiant heat tail-flick test; format: functional; settings: time 6 day
Summary of the method: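 Mice received the same icv dose once daily for 6 days in the radiant heat tail-flick test. Tolerance was judged by comparing the antinociceptive response on day 1 with day 6. Values are mean ± SEM.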

Mu-type opioid receptor [11] = target: T4, Mu-type opioid receptor; assay: Agonist activity at mu opioid receptor (unknown origin) expressed in HEK293-A cells assessed as reduction in forskolin-induced cAMP accumulation incubated for 30 mins by competition PKA binding assay; format: functional, cell-based; summary of the method: as §1
[12] = target: T2, Neuropeptide FF receptor 1; assay: Agonist activity at NPFFR1 (unknown origin) expressed in HEK293-A cells assessed as reduction in forskolin-induced cAMP accumulation at 10 uM incubated for 30 mins by competition PKA binding assay relative to Tyr-D-Ala-Gly-Phe-Gln-Pro-Gln-Arg-Phe-NH2; format: functional, cell-based; summary of the method: as §1
Mus musculus [13] = assay: Antinociceptive activity in icv dosed mouse assessed as inhibition of phase I flinching behaviors by formalin-induced nociceptive behavioral test; format: functional
Mus musculus [14] = assay: Antinociceptive activity in icv dosed mouse assessed as inhibition of phase II flinching behaviors by formalin-induced nociceptive behavioral test; format: functional
Mus musculus [15] = organism: Mus musculus; assay: Antinociceptive activity in mouse; format: functional
[16] = target: T3, Delta-type opioid receptor; assay: Agonist activity at delta opioid receptor (unknown origin) expressed in HEK293-A cells assessed as reduction in forskolin-induced cAMP accumulation at 10 uM incubated for 30 mins by competition PKA binding assay relative to Tyr-D-Ala-Gly-Phe-Gln-Pro-Gln-Arg-Phe-NH2; format: functional, cell-based; settings: filed as agonist; summary of the method: as §1
Mus musculus [17] = assay: Antinociceptive activity in mouse model of CFA-induced chronic inflammatory pain assessed as reduction in tactile hyperalgesia at 3 nmol, icv dosed once daily for 6 days; format: functional, organism-based; settings: time 6.0 day
Mus musculus [18] = assay: Antinociceptive activity in mouse model of CFA-induced chronic inflammatory pain assessed as reduction in tactile hyperalgesia at 3 nmol, icv after 15 to 90 mins; format: functional, organism-based; settings: time 15-90 min

Structure (SMILES) | Activity (Mus musculus [1]) | EC50 ([2]; read-out: EC50) | Emax [3] | EC50 [4] | EC50 ([5]; read-out: EC50) | EC50 [6] | Emax ([7]; filed as agonist) | Emax [8] | Emax (Mu-type opioid receptor [9]) | ED50 (Mus musculus [10]) | EC50 (Mu-type opioid receptor [11]; read-out: EC50) | also measured
CSCC[C@@H](NC(=O)[C@@H](N)Cc1ccc(O)cc1)C(=O)NCC(=O)N[C@@H](Cc1ccccc1)C(=O)N[C@@H](CCC(N)=O)C(=O)N1CCC[C@H]1C(=O)N[C@@H](CCC(N)=O)C(=O)N[C@@H](CCCNC(=N)N)C(=O)N[C@@H](Cc1ccccc1)C(N)=O | inactive | 41.3 nM | 73.5% | 114 nM | 661 nM | 1260 nM | 57.9% | 84.7% | 89.4% | 0.0314 nmol | 424 nM | 
C[C@@H](NC(=O)[C@@H](N)Cc1ccc(O)cc1)C(=O)NCC(=O)N(C)[C@@H](Cc1ccccc1)C(=O)N[C@@H](CCC(N)=O)C(=O)N1CCC[C@H]1C(=O)N[C@@H](CCC(N)=O)C(=O)N[C@@H](CCCNC(=N)N)C(=O)N[C@@H](Cc1ccccc1)C(N)=O (H-Y[dA]G[NMeF]QPQRF-NH2) | Active | 272 nM | 67.7% | 157 nM | 289 nM | 31 nM | 54.5% | 84.9% | 91.6% | 0.3862 nmol | 20.1 nM | 
CSCC[C@@H](NC(=O)[C@H](Cc1ccccc1)NC(=O)CNC(=O)[C@@H](C)NC(=O)[C@@H](N)Cc1ccc(O)cc1)C(=O)N1CCC[C@H]1C(=O)N[C@@H](CCC(N)=O)C(=O)N[C@@H](CCCNC(=N)N)C(=O)N[C@@H](Cc1ccccc1)C(N)=O (H-Y[dA]GF[dM]PQRF-NH2) | Active | 318 nM |  | 120 nM |  | 2460 nM | 70.2% | 78.4% | 89.7% | 0.3986 nmol | 409 nM | Emax [12]: 26.6%
CC(C)C[C@H](NC(=O)[C@H](Cc1ccccc1)NC(=O)CNC(=O)[C@@H](C)NC(=O)[C@@H](N)Cc1ccc(O)cc1)C(=O)N1CCC[C@H]1C(=O)N[C@@H](CCC(N)=O)C(=O)N[C@@H](CCCNC(=N)N)C(=O)N[C@@H](Cc1ccccc1)C(N)=O (H-Y[dA]GFLPQRF-NH2) | Active | 259 nM | 68.4% | 49.3 nM | 54.4 nM | 120 nM | 57.3% | 79.1% | 98.9% | 0.1865 nmol | 250 nM | EC50 ([5]; read-out: pEC50 (converted)): 53.7 nM
C[C@@H](NC(=O)[C@@H](N)Cc1ccc(O)cc1)C(=O)NCC(=O)N[C@@H](Cc1ccccc1)C(=O)NCC(=O)N1CCC[C@H]1C(=O)N[C@@H](CCC(N)=O)C(=O)N[C@@H](CCCNC(=N)N)C(=O)N[C@@H](Cc1ccccc1)C(N)=O (H-Y[dA]GFGPQRF-NH2) | Active | 185 nM | 66.8% | 898 nM | 881 nM | 1630 nM | 56.2% | 75.7% | 80.4% | 0.4172 nmol | 28.4 nM | 
C[C@@H](NC(=O)[C@@H](N)Cc1ccc(O)cc1)C(=O)NCC(=O)N[C@@H](Cc1ccccc1)C(=O)N[C@@H](CCC(N)=O)C(=O)N1CCC[C@H]1C(=O)N[C@@H](CCC(N)=O)C(=O)N[C@@H](CCCNC(=N)N)C(=O)N[C@@H](Cc1ccccc1)C(N)=O (H-Y[dA]GFQPQRF-NH2) | Active | 185 nM | 59.9% | 587 nM | 591 nM | 564 nM | 58.4% | 82.2% | 92.4% | 0.533 nmol | 308 nM | ED50 (Mus musculus [13]): 120 pmol; ED50 (Mus musculus [14]): 1140 pmol; ED50 (Mus musculus [15]): 0.39 nmol
CSCC[C@H](NC(=O)[C@H](Cc1ccccc1)NC(=O)CNC(=O)[C@@H](C)NC(=O)[C@@H](N)Cc1ccc(O)cc1)C(=O)N1CCC[C@H]1C(=O)N[C@@H](CCC(N)=O)C(=O)N[C@@H](CCCNC(=N)N)C(=O)N[C@@H](Cc1ccccc1)C(N)=O (H-Y[dA]GFMPQRF-NH2) | Active | 87 nM | 69.2% | 38.8 nM | 301 nM | 240 nM | 58.4% | 81.2% | 89.2% | 0.2967 nmol | 127 nM | 
CN[C@@H](Cc1ccc(O)cc1)C(=O)N[C@H](C)C(=O)NCC(=O)N[C@@H](Cc1ccccc1)C(=O)N[C@@H](CCC(N)=O)C(=O)N1CCC[C@H]1C(=O)N[C@@H](CCC(N)=O)C(=O)N[C@@H](CCCNC(=N)N)C(=O)N[C@@H](Cc1ccccc1)C(N)=O (H-[NMeY][dA]GFQPQRF-NH2) | Active | 132 nM | 72.4% |  | 928 nM | 2590 nM | 49.5% |  | 86.7% | 1.298 nmol | 196 nM | Emax [16]: 70%
CC(C)C[C@@H](NC(=O)[C@H](Cc1ccccc1)NC(=O)CNC(=O)[C@@H](C)NC(=O)[C@@H](N)Cc1ccc(O)cc1)C(=O)N1CCC[C@H]1C(=O)N[C@@H](CCC(N)=O)C(=O)N[C@@H](CCCNC(=N)N)C(=O)N[C@@H](Cc1ccccc1)C(N)=O (H-Y[dA]GF[dL]PQRF-NH2) | Active | 651 nM |  | 56.9 nM |  |  |  | 86.4% | 86.3% | 0.4367 nmol | 583 nM | Emax [12]: 30.7%; Emax [7]: 37.2%
N=C(N)NCCC[C@H](NC(=O)[C@H](CCC(N)=O)NC(=O)[C@@H]1CCCN1C(=O)[C@H](CCC(N)=O)NC(=O)[C@H](Cc1ccccc1)NC(=O)CNC(=O)[C@@H](CO)NC(=O)[C@@H](N)Cc1ccc(O)cc1)C(=O)N[C@@H](Cc1ccccc1)C(N)=O | inactive | 254 nM | 82.3% | 118 nM | 3200 nM | 1470 nM | 63% | 84.9% | 97.1% | 0.6062 nmol | 563 nM | EC50 ([2]; read-out: pEC50 (converted)): 245 nM
CN1CC[C@]23c4c5ccc(O)c4O[C@H]2[C@@H](O)C=C[C@H]3[C@H]1C5 [MORPHINE] |  |  |  |  |  |  |  |  |  |  |  | Activity (Mus musculus [17]): inactive; ED50 (Mus musculus [15]): 1.02 nmol; Activity (Mus musculus [18]): Active
C[C@@H](NC(=O)[C@@H](N)Cc1ccc(O)cc1)C(=O)NCC(=O)N[C@@H](Cc1ccccc1)C(=O)N[C@H](C)C(=O)N1CCC[C@H]1C(=O)N[C@@H](CCC(N)=O)C(=O)N[C@@H](CCCNC(=N)N)C(=O)N[C@@H](Cc1ccccc1)C(N)=O (H-Y[dA]GF[dA]PQRF-NH2) | Active | 5010 nM |  | 810 nM |  |  | 45.9% | 85.3% | 85.6% | 0.3361 nmol | 249 nM | Emax [12]: 15.1%; EC50 (Mu-type opioid receptor [11]; read-out: pEC50 (converted)): 245 nM
